Measurements as given in ChEMBL document CHEMBL5247673, “Discovery of Small Molecules Targeting the Frameshifting Element RNA in SARS-CoV-2 Viral Genome” (ACS Med Chem Lett, 2023).

Assays:
[1] = (§1) Inhibition of programmed -1 ribosomal frameshifting in human MCF7 cells harboring pCherryGFP-CoV2-WT plasmid assessed as inhibition of GFP expression incubated for 30 mins by fluorescence microscopic analysis; type: functional, cell-based; details: MCF7, 0.5 h
How it was run: (§2)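 MCF-7 cells were treated with compound at various concentrations and transfected with an mCherry–FSE–GFP reporter: WT, a stop-codon negative control, or an in-frame no-FSE plasmid. GFP expression was the read-out, compared with a DMSO (0 μM) control. Data are mean ± SD of three independent experiments.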

MCF7 = experiment: as §1; type: functional, cell-based; how it was run: as §2
[2] = Inhibition of programmed -1 ribosomal frameshifting in human MCF7 cells harboring pCherryGFP-CoV2-WT plasmid assessed as inhibition of GFP expression at 50 uM incubated for 30 mins by fluorescence microscopic analysis; type: functional; details: MCF7, 0.5 h; how it was run: as §2

## CCNCC1CCN(c2c(F)cc3c(=O)c(C(=O)O)cn(CC)c3c2F)C1 (stereo not drawn) [MERAFLOXACIN]
[1]
  IC50: 33.5 µM

## COc1ccc(-c2nc(NCCN3CCOCC3)c3ccccc3n2)cc1
MCF7
  inhibition: Dose-Dependent Effect

## COc1ccc(-c2nc(NCCN3CCOCC3)c3cc(OC)ccc3n2)cc1
[2]
  inhibition at 50 µM: 50%
